Bioassay records: PubChem, Johns Hopkins Ion Channel Center
Sampled rows, rich in hits. Any-hit rate of the full collection: about 2.3%.
TRPC4 agonist: activators of mouse TRPC4 channel; Q9QUQ5; HEK293 TRPC4beta/mu-opioid, Fluo4 calcium fluorescence; hits give high values; B-score at 10 µM; actives 0.49% (n = 310,000);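 active = B-score above 5 SD of library B-scores, and initial fluorescence ratio not above library mean plus 5 SD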;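 also: positive B-score marks a calcium rise read as TRPC4 activation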
Target sequence (Q9QUQ5 whole entry, looked up): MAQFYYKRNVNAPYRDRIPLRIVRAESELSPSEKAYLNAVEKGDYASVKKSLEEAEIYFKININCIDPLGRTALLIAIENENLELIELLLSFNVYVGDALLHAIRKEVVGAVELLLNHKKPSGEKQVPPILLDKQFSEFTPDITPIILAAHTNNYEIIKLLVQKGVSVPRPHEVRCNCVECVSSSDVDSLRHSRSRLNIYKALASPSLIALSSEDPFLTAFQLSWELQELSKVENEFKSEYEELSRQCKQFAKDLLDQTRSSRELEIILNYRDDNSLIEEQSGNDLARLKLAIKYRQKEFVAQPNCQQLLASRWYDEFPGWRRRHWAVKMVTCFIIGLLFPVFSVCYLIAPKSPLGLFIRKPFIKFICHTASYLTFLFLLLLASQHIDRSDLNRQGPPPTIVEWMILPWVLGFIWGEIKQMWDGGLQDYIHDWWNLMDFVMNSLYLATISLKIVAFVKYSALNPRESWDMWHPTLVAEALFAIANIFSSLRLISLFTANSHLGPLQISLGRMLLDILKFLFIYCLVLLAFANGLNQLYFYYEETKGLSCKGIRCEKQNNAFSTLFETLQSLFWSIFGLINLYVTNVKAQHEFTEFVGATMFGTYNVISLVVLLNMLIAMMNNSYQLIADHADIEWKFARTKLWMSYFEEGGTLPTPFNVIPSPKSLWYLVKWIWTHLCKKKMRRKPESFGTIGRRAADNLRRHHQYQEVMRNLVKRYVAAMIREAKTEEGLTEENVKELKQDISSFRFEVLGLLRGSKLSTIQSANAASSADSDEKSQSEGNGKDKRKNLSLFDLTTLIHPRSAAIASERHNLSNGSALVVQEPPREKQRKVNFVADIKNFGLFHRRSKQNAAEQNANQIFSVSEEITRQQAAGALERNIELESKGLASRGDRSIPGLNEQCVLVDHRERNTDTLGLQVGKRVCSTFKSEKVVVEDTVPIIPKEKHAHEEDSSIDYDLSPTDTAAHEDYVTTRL
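System – HEK293 cells stably co-expressing mouse TRPC4beta and mu-opioid receptor · Signal – Fluo4 calcium-sensitive dye fluorescence, kinetic, 1 Hz baseline · Benchmarks – buffer (low) and maximal DAMGO (high) · Read-out – B score of integrated fluorescence ratio per well · Incubation – dye loading 45 min room temperature, 110 s kinetic read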
TRPC4 inh: inhibitors of mouse TRPC4 channel. B-score at 10 µM. actives 0.39% (n = 300,000). HEK293 TRPC4beta/mu-opioid, DAMGO-evoked Fluo4 calcium flux; hits give low values;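 active = B-score over 3 SD under the library average, no early fluorescence shift, positive overall ratio signal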
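test system = HEK293 cells with stable TRPC4beta plus mu-opioid receptor expression | detection = Fluo4 Ca2+ flux fluorescence | read-out = integrated fluorescence ratio relative to baseline, converted to per-well B score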
TRPC4 PAM: allosteric potentiators of mouse TRPC4 channel. actives 0.42% (n = 310,000). HEK293 TRPC4beta/mu-opioid, DAMGO EC20, Fluo-4 Ca2+ flux; hits give high values. B-score at 10 µM;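 active = B-score of calcium response area above 5 SD of library B-scores, with initial fluorescence ratio within 5 SD of library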
TRPC6 inh: blocks the mouse TRPC6 cation channel; Q61143; HEK293-TRPC6, membrane potential dye, ACh-evoked depolarization; hits give low values; B-score at 10 µM; actives 1.1% (n = 310,000); AID 2553;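 active = B-score under library mean minus 3 SD, initial fluorescence not abnormally high, positive integrated signal ratio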;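 also: B-score derived from integrated fluorescence ratio over the kinetic read; more negative B-score means stronger inhibition of depolarization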
TRPC6 act: activates the mouse TRPC6 cation channel; B-score at 10 µM; actives 0.13% (n = 310,000); AID 2550; HEK293-TRPC6 membrane potential dye fluorescence; hits give high values;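 active = B-score of the integrated fluorescence ratio above library mean plus 3 SD, and starting fluorescence ratio within library mean plus 5 SD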;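 also: higher score means more depolarization so channel activation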
TRPC4 sel inh 2: mouse TRPC4 off-target activity of TRPC6 inhibitors, second screen | AID 2776 | actives 42% (n = 920) | shares compounds with TRPC6 inh | HEK293 TRPC4/MOR, membrane potential dye fluorescence; channel activated by saturating DAMGO dose | inhibition, % at 10 µM;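 active = compounds whose fluorescence signal differed from control wells by over 3 SD, either direction, in both duplicate plates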
TRPC4 spec: mouse TRPC4 off-target activity of TRPC6 inhibitors. shares compounds with TRPC6 inh. HEK293 TRPC4/mu-opioid, membrane potential fluorescence. activity change, negative = inhibition, % at 10 µM. actives 61% (n = 920). AID 2777;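 active = rise or fall in signal beyond 3 SD of buffer-only wells in both replicate plates, either sign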;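 also: integrated kinetic ratio of fluorescence range over baseline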
HEK293 MPD ctr 2-1: parental HEK293 nonspecific activity of TRPC6 inhibitors, second screen. actives 31% (n = 920). shares compounds with TRPC6 inh. signal change vs control, % at 10 µM. parental HEK293 membrane potential dye fluorescence; maximal acetylcholine challenge after compound addition;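 active = membrane potential signal moving either way by over 3 SD of the maximum-effect control, in both duplicate plates, meaning non-specific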
HEK293 MPD ctr-1: checks TRPC6 inhibitor effects in parental HEK293 cells | shares compounds with TRPC6 inh | parental HEK293 membrane potential dye fluorescence | membrane potential signal change, % at 10 µM | actives 60% (n = 920) | AID 2780;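 active = membrane potential signal shifting up or down by more than 3 SD of buffer-only wells, on both duplicate plates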
HEK293 MPD ctr-2: checks TRPC6 modulator effects in parental HEK293 cells | shares compounds with TRPC6 inh | membrane potential dye fluorescence | membrane potential signal change, % at 10 µM | actives 51% (n = 2,400);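 active = membrane potential signal moves up or down beyond 5 SD from buffer-only wells, on both duplicate plates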
HEK293 MPD ctr 2-2: second check of TRPC6 modulator effects in parental HEK293 cells. AID 488926. shares compounds with TRPC6 inh. actives 14% (n = 2,400). membrane potential dye fluorescence; after compound, maximal acetylcholine stimulation. inhibition, % at 10 µM;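 active = membrane potential signal drops by more than 5 SD from the mean control signal, in both duplicate plates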
TRPC4/MOR mod: tests whether TRPC6 modulators also affect mouse TRPC4; actives 69% (n = 2,400); percent change from control (negative = decrease, positive = increase), % at 10 µM; HEK293 TRPC4/mu-opioid, membrane potential fluorescence; shares compounds with TRPC6 inh;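 active = membrane potential signal moved up or down beyond 5 SD of buffer control wells, in both duplicate plates, actives on both sides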
TRPC4/MOR inh 2: second selectivity test of TRPC6 modulators against mouse TRPC4 | shares compounds with TRPC6 inh | HEK293 TRPC4/mu-opioid, membrane potential dye fluorescence; stimulated with maximal-effect DAMGO | inhibition, % at 10 µM | actives 55% (n = 2,400) | AID 488928;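 active = drop in membrane potential signal beyond 5 SD of the control wells in both duplicate plates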;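 also: TRPC4 counter screen for TRPC6 hits run under conditions tuned for TRPC6 not TRPC4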
TRPC6 inh conf: confirmation of mouse TRPC6 inhibitors; shares compounds with TRPC6 inh; HEK293-TRPC6, membrane potential dye, ACh-evoked depolarization; inhibition, % at 10 µM; actives 43% (n = 3,300); AID 488960;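 active = fluorescence ratio falls more than 5 SD below the full-stimulation control mean, in both duplicate runs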;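 also: integrated fluorescence ratio of peak minus minimum over baseline after agonist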
TRPC6 act confirm: mouse TRPC6 activator confirmation. activation, % at 10 µM. shares compounds with TRPC6 inh. HEK293-TRPC6 membrane potential dye fluorescence, FDSS. actives 11% (n = 2,800);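 active = ratio signal rise beyond 5 SD above unstimulated control wells' mean, seen in both duplicate runs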
Of the large screens only hits and unclear results are named; the others gave an inactive call (follow-up assays come after a bar, where shown).

Cc1cc2c(s1)Nc1ccccc1N=C2N1CCN(C)CC1	TRPC6 inh -6 | HEK293 MPD ctr-2 inactive | HEK293 MPD ctr 2-2 inactive | TRPC4/MOR mod inactive | TRPC4/MOR inh 2 inactive | TRPC6 inh conf 58% | TRPC6 act confirm inactive
Cc1ccc(Cl)cc1N1CCN(C(=O)c2ccc(NS(=O)(=O)c3c(C)noc3C)cc2)CC1	TRPC6 inh -6.15 | HEK293 MPD ctr-2 inactive | HEK293 MPD ctr 2-2 inactive | TRPC4/MOR mod inactive | TRPC4/MOR inh 2 inactive | TRPC6 inh conf 70.0%
C/C(=N/OC(=O)c1c(-c2ccccc2Cl)noc1C)c1cnccn1	TRPC6 inh -6 | HEK293 MPD ctr-2 108% | HEK293 MPD ctr 2-2 inactive | TRPC4/MOR mod 21% | TRPC4/MOR inh 2 inactive | TRPC6 inh conf 52%
Cc1c(NS(=O)(=O)c2ccc(NCCN3CCOCC3)c([N+](=O)[O-])c2)c(=O)n(-c2ccccc2)n1C	none
COc1cc(/C=N/NC(=O)c2cc(-c3ccccc3)sc2N)cc(OC)c1OC	TRPC6 inh -5 | HEK293 MPD ctr-2 inactive | HEK293 MPD ctr 2-2 inactive | TRPC4/MOR mod inactive | TRPC4/MOR inh 2 53% | TRPC6 inh conf 44% | TRPC6 act confirm inactive
COc1ccc(-n2nc(C(=O)NCC(=O)NCc3ccc(F)cc3)c3ccccc3c2=O)cc1OC	none
Cc1ccccc1NC(=S)NCc1cccn1C	none
C/C(=N\N=C(/C)c1cccc(N)c1)c1cccc(N)c1	none
COc1ccc2cc(C(C)C(=O)NC3CCC(O)CC3)ccc2c1 (stereo not given)	none
CCOC(=O)N1CCN(S(=O)(=O)c2ccc(C(=O)NNc3nc4c(C)cccc4s3)cc2)CC1	none
CN1C(C(=O)NCc2ccco2)CC2Cn3c(nc4cc(Cl)c(Cl)cc43)C21 (stereo not given)	none
CC1=C(C(=O)OC(C)C)C(c2cccc(F)c2)N2C(=O)C(C)SC2=N1 (stereo not given)	TRPC6 inh -6 | HEK293 MPD ctr-2 inactive | HEK293 MPD ctr 2-2 inactive | TRPC4/MOR mod 13.0% | TRPC4/MOR inh 2 inactive | TRPC6 inh conf inactive | TRPC6 act confirm inactive
Cc1ccc(-n2cccn2)c(CN2CCCC(CNC(=O)c3ccc(F)cc3)C2)c1 (stereo not given)	none
Cc1ccccc1OCC(=O)Nc1ccccc1NC(=O)c1ccco1	none
Cc1c(C(=O)OC(C)CCN(C)C)oc2ccccc12 (stereo not given)	TRPC6 inh -9.69 | TRPC4 sel inh 2 inactive | TRPC4 spec 7.3% | HEK293 MPD ctr 2-1 inactive | HEK293 MPD ctr-1 10.5% | TRPC6 inh conf inactive
COc1ccccc1C(=O)NCCC(=O)NCc1cccs1	none
CN1CCN(c2nc3c(c(=O)[nH]c(=O)n3C)n2CCCSc2nnnn2-c2ccccc2)CC1	TRPC6 inh -6.53 | HEK293 MPD ctr-2 -212.0% | HEK293 MPD ctr 2-2 inactive | TRPC4/MOR mod -28.5% | TRPC4/MOR inh 2 inactive | TRPC6 inh conf inactive | TRPC6 act confirm inactive
Cc1ccc(S(=O)(=O)N2CCN(C(=O)c3cccs3)CC2)cc1C	TRPC6 act 18 | HEK293 MPD ctr-2 inactive | HEK293 MPD ctr 2-2 inactive | TRPC4/MOR mod 16% | TRPC4/MOR inh 2 inactive | TRPC6 act confirm 148%
CCOC(=O)Cn1c(=O)cc(C)c2cccc(C)c21	none
C/C(=N/OC(=O)c1c(-c2c(Cl)cccc2Cl)noc1C)c1cnccn1	TRPC6 inh -8.1 | TRPC4 sel inh 2 inactive | TRPC4 spec inactive | HEK293 MPD ctr 2-1 27% | HEK293 MPD ctr-1 inactive | TRPC6 inh conf 69% | TRPC6 act confirm inactive
CS(=O)(=O)c1ccc(NC(=O)CCCc2nc3ccccc3c(=O)[nH]2)cc1	none
COc1ccc(CCN(C)C(=O)c2cc(S(=O)(=O)N3CCCCCC3)ccc2OC)cc1OC	none
CC(=O)c1ccc(Nc2cc(C)nc3ccc(C)cc23)cc1	TRPC6 inh -9.5 | TRPC4 sel inh 2 77% | TRPC4 spec -12% | HEK293 MPD ctr 2-1 14% | HEK293 MPD ctr-1 -276% | TRPC6 inh conf inactive | TRPC6 act confirm inactive
Cc1cccc(CN2C(=O)c3ccccc3S(=O)(=O)c3ccc(C(=O)NCCCN4CCCC4)cc32)c1	TRPC6 inh -5.1 | HEK293 MPD ctr-2 inactive | HEK293 MPD ctr 2-2 inactive | TRPC4/MOR mod inactive | TRPC4/MOR inh 2 57% | TRPC6 inh conf 41% | TRPC6 act confirm inactive
O=C(OCCN1CCCCC1)C1(c2ccccc2)CCCC1	TRPC6 inh -7.4 | TRPC4 sel inh 2 inactive | TRPC4 spec 19% | HEK293 MPD ctr 2-1 21% | HEK293 MPD ctr-1 16% | TRPC6 inh conf 83%
CCOC(=O)CCCC(=O)N1CCOCCOCCOCC1	none
Cc1cc(C)n(-c2nc(SCCN(C)C)c3c4c(sc3n2)COC(C)(C)C4)n1	TRPC6 inh -9.8 | TRPC4 sel inh 2 48% | TRPC4 spec -15% | HEK293 MPD ctr 2-1 inactive | HEK293 MPD ctr-1 -304% | TRPC6 inh conf 57% | TRPC6 act confirm inactive
